In ChEMBL document CHEMBL1152541, “Staurosporine tethered peptide ligands that target cAMP-dependent protein kinase (PKA): optimization and selectivity profiling” (Bioorg Med Chem, 2009):
Each block holds one compound with its values, some of them ahead of it. *1 amine or outer side, *2 acyl side, *3 side chain or, on linkers, in order; H or OH if unused. Where a SMILES comes first, the peptide text is derived from it. Bridges are numbered along the chain shown (N, C = ends). [ ]: non-standard residue; d: D form. The star is where a group is joined. Staurosporine = CO[C@@H]1[C@H](N(C)*)C[C@H]2O[C@]1(C)n1c3ccccc3c3c4c(c5c6ccccc6n2c5c31)C(=O)NC4; Suc = O=C(CCC(=O)[*:2])[*:1]; Dap = NC[C@H](N)C(=O)O; βAla = NCCC(=O)O

Assays:
[1] = biological target: Ribosomal protein S6 kinase alpha-3 (Homo sapiens) (UniProt P51812); assay: Binding affinity to human RPS6KA3 kinase domain 1 at 500 nM by cell-based competition binding assay relative to control in presence of DTT
[2] = biological target: T1, Bone morphogenetic protein receptor type-2 (Homo sapiens) (UniProt Q13873); assay: Binding affinity to human BMPR2 at 500 nM by cell-based competition binding assay relative to control in presence of DTT
T1 sequence (whole entry): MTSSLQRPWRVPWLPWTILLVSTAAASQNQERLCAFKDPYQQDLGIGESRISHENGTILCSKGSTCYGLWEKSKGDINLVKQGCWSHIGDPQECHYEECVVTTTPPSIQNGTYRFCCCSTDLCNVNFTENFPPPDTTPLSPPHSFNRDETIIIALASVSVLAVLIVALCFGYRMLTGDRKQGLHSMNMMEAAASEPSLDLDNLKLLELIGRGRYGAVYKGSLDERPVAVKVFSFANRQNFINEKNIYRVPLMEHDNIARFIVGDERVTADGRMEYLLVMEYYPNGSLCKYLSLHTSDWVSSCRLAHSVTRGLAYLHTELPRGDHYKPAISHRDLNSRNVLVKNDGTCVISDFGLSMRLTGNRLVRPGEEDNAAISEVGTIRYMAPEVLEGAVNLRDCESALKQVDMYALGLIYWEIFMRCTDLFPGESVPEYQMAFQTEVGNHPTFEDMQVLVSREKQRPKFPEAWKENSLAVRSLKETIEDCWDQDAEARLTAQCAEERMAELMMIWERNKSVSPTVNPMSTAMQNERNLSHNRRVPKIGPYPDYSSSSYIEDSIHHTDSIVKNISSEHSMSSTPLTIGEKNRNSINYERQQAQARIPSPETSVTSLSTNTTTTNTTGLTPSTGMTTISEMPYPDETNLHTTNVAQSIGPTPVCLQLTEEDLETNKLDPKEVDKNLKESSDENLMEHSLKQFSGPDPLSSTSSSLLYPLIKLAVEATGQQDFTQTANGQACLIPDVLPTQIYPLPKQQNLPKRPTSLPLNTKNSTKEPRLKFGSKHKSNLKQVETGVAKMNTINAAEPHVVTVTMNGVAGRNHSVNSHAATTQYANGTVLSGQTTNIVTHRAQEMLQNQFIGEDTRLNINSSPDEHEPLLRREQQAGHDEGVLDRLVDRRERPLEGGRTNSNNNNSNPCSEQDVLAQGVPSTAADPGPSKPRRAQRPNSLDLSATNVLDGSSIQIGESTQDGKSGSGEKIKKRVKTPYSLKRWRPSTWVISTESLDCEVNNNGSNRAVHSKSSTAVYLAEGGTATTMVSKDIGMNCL
Outline: (§1)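 Kinase binding profiling ran on a commercial (Ambit) competitive binding screen against a panel of 90 kinases. The screen used reducing conditions with 7.5 mM DTT. To withstand the DTT, the bivalent ligand was tested as its amide isostere, with the disulfide replaced. A staurosporine derivative carrying a 3 β-alanine linker was run as the reference compound.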

[3] = biological target: Fibroblast growth factor receptor 2 (Homo sapiens) (UniProt P21802); assay: Binding affinity to human FGFR2 at 500 nM by cell-based competition binding assay relative to control in presence of DTT
Outline: (§2)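 Commercial (Ambit) competitive kinase-binding panel of 90 kinases measured the binding profile. Run under reducing conditions of 7.5 mM DTT. Binding is expressed relative to control.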

[4] = biological target: Serine/threonine-protein kinase PAK 4 (Homo sapiens) (UniProt O96013); assay: Binding affinity to human PAK4 at 500 nM by cell-based competition binding assay relative to control in presence of DTT
[5] = biological target: MAP kinase-interacting serine/threonine-protein kinase 2 (Homo sapiens) (UniProt Q9HBH9); assay: Binding affinity to human MKNK2 at 200 nM by cell-based competition binding assay relative to control in presence of DTT
[6] = biological target: Serine/threonine-protein kinase PLK1 (Homo sapiens) (UniProt P53350); assay: Binding affinity to human PLK1 at 200 nM by cell-based competition binding assay relative to control in presence of DTT
[7] = biological target: Dual specificity mitogen-activated protein kinase kinase 1 (Homo sapiens) (UniProt Q02750); assay: Binding affinity to human MEK1 at 200 nM by cell-based competition binding assay relative to control in presence of DTT
Outline: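 Kinase binding profile from a commercial panel of 90 kinases, run as a competitive binding assay. The panel was screened under reducing conditions of 7.5 mM DTT. Signal was compared with the untreated control.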

[8] = biological target: T2, 3-phosphoinositide-dependent protein kinase 1 (Homo sapiens) (UniProt O15530); assay: Binding affinity to human PDPK1 at 200 nM by cell-based competition binding assay relative to control in presence of DTT
T2 sequence (whole entry): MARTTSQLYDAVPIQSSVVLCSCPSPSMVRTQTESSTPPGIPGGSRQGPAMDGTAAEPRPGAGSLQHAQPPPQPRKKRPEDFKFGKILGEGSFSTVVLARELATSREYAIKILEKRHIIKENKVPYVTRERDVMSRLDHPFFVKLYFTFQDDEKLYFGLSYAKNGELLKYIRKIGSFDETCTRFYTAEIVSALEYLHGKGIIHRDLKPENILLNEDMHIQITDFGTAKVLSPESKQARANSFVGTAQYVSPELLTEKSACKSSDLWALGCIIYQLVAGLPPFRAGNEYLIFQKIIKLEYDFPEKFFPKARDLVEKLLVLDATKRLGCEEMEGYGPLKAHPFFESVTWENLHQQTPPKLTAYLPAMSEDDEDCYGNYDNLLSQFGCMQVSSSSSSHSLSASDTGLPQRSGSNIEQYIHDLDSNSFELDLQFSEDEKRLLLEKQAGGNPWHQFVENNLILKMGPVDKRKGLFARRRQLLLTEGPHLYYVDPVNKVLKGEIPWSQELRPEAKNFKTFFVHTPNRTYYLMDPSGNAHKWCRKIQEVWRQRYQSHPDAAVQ

[9] = biological target: Fibroblast growth factor receptor 2 (Homo sapiens) (UniProt P21802); assay: Binding affinity to human FGFR2 at 50 nM by cell-based competition binding assay relative to control in presence of DTT; outline: as §2
[10] = biological target: MAP/microtubule affinity-regulating kinase 3 (Homo sapiens) (UniProt P27448); assay: Binding affinity to human MARK3 at 50 nM by cell-based competition binding assay relative to control in presence of DTT
Outline: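 Competition binding screen (Ambit) across a panel of 90 kinases, scoring test ligand displacement of each kinase's binding relative to control. The screen ran under reducing conditions with 7.5 mM DTT.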

[11] = biological target: Tyrosine-protein kinase BTK (Homo sapiens) (UniProt Q06187); assay: Binding affinity to human BTK at 50 nM by cell-based competition binding assay relative to control in presence of DTT; outline: as §1
Sequence of Tyrosine-protein kinase BTK (Homo sapiens) (Q06187 whole entry): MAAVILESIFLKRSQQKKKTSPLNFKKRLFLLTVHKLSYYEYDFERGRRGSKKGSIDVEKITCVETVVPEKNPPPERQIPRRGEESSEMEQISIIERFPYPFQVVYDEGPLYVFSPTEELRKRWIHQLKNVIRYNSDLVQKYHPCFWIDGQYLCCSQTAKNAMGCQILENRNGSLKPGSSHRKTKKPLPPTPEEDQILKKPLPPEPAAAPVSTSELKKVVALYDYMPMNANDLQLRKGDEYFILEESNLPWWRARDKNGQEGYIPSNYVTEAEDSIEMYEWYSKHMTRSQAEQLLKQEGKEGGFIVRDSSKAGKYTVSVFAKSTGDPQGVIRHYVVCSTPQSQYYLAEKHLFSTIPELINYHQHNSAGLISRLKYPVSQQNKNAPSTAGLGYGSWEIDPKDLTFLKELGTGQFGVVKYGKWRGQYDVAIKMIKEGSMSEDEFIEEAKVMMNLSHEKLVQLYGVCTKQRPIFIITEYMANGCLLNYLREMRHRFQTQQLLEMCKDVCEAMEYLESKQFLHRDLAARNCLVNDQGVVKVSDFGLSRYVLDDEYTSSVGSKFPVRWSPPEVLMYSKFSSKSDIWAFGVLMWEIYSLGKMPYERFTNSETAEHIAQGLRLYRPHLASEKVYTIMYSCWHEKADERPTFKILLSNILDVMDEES

Sequence of Fibroblast growth factor receptor 2 (Homo sapiens) (P21802 22-821 limits assumed): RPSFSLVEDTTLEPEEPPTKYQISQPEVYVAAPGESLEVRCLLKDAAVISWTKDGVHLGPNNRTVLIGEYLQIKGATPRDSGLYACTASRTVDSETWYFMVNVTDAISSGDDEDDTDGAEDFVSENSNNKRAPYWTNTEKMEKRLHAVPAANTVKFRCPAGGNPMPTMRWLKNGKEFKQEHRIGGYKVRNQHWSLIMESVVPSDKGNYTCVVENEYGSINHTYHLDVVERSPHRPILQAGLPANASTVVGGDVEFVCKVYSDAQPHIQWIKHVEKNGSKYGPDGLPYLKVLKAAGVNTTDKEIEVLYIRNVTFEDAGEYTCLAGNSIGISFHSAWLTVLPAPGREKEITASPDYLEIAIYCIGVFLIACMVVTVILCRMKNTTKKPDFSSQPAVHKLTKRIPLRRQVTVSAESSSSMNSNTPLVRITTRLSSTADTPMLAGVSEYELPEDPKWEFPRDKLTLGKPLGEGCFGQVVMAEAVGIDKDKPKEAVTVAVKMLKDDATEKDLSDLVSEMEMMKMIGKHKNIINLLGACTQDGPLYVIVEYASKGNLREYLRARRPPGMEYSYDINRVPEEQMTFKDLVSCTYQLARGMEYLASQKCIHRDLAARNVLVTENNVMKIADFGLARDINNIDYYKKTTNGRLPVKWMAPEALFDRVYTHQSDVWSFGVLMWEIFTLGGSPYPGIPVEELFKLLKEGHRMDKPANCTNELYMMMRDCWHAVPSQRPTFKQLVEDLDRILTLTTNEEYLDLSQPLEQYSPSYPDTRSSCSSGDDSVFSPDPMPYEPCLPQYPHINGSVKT
Sequence of MAP kinase-interacting serine/threonine-protein kinase 2 (Homo sapiens) (Q9HBH9 whole entry, looked up): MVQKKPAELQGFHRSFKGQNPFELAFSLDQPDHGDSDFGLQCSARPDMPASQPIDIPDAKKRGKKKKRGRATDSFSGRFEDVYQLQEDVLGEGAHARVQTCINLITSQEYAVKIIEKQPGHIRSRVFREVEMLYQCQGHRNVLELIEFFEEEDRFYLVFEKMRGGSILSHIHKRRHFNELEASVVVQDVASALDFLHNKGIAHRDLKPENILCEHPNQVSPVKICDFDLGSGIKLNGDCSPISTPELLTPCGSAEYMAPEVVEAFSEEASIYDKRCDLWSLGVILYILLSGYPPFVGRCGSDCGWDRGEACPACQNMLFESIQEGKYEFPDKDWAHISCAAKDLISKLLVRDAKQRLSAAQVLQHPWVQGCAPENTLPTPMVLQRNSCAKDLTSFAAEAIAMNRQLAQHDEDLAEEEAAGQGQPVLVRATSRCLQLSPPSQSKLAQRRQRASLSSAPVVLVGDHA
Sequence of Serine/threonine-protein kinase PLK1 (Homo sapiens) (P53350 whole entry): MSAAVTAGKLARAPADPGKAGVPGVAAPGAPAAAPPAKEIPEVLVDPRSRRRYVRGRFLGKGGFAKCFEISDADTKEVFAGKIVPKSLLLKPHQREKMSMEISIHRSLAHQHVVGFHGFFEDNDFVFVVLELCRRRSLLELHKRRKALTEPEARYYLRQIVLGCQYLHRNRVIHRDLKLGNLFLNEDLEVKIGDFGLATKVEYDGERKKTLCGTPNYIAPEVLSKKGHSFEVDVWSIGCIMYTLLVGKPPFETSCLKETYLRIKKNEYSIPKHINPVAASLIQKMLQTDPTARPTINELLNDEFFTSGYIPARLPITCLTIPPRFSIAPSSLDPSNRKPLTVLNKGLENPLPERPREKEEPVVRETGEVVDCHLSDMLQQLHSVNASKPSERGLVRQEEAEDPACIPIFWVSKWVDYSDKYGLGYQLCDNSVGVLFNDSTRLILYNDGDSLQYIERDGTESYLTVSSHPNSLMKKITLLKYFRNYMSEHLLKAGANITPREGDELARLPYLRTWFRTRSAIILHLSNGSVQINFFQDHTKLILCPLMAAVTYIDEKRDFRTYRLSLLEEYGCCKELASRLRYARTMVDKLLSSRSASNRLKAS
Sequence of Serine/threonine-protein kinase PAK 4 (Homo sapiens) (O96013 whole entry, looked up): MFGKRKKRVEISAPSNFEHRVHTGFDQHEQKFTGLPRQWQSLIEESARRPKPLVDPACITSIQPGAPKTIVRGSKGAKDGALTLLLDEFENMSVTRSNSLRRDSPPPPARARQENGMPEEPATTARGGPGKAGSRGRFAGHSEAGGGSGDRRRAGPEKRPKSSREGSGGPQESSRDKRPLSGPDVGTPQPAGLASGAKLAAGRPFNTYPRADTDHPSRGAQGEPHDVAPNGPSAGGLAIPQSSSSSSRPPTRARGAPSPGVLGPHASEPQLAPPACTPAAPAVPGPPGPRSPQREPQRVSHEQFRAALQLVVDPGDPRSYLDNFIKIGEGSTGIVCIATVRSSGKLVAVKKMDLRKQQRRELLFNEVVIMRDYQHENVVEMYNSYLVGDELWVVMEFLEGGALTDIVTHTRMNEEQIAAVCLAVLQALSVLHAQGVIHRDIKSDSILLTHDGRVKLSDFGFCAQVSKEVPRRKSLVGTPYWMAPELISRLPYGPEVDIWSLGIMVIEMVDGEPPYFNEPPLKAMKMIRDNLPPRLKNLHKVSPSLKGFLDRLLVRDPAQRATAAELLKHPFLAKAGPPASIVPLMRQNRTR
Sequence of Dual specificity mitogen-activated protein kinase kinase 1 (Homo sapiens) (Q02750 whole entry): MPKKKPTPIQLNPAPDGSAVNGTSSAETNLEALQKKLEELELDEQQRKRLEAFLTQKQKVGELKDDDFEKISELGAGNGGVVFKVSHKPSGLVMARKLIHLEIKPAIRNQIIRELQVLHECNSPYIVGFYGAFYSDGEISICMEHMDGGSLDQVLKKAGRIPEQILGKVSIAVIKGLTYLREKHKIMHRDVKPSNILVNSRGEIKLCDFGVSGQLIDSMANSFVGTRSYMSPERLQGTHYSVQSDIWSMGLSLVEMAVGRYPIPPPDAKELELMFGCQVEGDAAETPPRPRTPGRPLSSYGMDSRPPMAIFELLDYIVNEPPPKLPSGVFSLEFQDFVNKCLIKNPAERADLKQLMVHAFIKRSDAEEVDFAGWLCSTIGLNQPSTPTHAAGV
Sequence of Ribosomal protein S6 kinase alpha-3 (Homo sapiens) (P51812 whole entry, the tested form may be a part): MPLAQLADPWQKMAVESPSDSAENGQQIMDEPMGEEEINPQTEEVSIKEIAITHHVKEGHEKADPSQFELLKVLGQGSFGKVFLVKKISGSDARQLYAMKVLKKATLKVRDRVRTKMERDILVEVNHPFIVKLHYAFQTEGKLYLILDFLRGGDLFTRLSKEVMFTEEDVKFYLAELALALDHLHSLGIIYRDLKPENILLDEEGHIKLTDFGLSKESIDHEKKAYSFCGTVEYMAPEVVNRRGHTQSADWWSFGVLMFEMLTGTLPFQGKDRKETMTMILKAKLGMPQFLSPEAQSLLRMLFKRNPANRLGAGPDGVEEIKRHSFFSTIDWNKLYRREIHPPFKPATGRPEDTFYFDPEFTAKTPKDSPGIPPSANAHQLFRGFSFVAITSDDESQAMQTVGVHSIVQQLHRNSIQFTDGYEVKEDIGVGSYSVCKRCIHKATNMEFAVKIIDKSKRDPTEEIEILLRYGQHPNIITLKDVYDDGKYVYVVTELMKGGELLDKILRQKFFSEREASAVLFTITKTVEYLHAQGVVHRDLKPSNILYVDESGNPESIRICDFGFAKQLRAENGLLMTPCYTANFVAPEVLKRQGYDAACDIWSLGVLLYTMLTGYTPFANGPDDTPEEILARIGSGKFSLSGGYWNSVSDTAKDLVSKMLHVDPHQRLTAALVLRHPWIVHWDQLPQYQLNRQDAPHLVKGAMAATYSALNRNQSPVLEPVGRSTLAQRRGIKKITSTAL
Sequence of MAP/microtubule affinity-regulating kinase 3 (Homo sapiens) (P27448 whole entry, looked up): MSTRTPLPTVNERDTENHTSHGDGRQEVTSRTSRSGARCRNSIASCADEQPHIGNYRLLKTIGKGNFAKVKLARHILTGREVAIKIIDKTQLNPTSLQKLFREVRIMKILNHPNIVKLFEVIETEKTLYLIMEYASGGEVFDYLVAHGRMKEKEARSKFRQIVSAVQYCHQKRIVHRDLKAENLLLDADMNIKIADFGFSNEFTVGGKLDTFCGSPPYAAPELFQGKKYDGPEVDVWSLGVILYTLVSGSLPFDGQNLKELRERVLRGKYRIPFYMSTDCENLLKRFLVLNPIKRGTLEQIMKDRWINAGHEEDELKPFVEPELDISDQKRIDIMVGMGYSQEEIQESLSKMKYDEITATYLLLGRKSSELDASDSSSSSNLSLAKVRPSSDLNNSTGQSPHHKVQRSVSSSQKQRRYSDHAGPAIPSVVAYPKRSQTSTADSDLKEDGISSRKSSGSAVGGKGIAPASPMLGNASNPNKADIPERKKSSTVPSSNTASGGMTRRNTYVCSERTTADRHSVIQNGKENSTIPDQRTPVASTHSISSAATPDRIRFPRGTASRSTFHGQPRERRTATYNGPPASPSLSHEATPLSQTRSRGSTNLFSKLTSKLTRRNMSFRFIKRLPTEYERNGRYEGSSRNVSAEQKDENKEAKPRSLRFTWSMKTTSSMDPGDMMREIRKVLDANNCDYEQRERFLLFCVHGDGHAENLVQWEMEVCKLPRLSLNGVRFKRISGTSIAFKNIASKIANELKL

Activity [1]: 44% | Activity [2]: 100% | Activity [3]: 27% | Activity [4]: 34%
SMILES: CO[C@@H]1[C@H](N(C)C(=O)CCC(=O)NCCC(=O)NCCC(=O)NCCC(N)=O)C[C@H]2O[C@]1(C)n1c3ccccc3c3c4c(c5c6ccccc6n2c5c31)C(=O)NC4

Activity [5]: 57% | Activity [6]: 95% | Activity [7]: 100% | Activity [8]: 16%
SMILES: CO[C@@H]1[C@H](N(C)C(=O)CCC(=O)NCCC(=O)NCCC(=O)NCCC(=O)NCCC(=O)NCCC(=O)NCCC(=O)NCCC(=O)N[C@H]2CSSC[C@@H](C(=O)NCC(N)=O)NC(=O)CNC(=O)[C@H](Cc3ccccc3)NC(=O)[C@H](C(C)C)NC(=O)[C@H](CCCNC(=N)N)NC(=O)[C@H](Cc3ccccc3)NC(=O)[C@H](C(C)C)NC2=O)C[C@H]2O[C@]1(C)n1c3ccccc3c3c4c(c5c6ccccc6n2c5c31)C(=O)NC4 ({Staurosporine-Suc-βAla-βAla-βAla-βAla-βAla-βAla-βAla}-CVFRVFGCG-NH2; disulfide 1-8)

Activity [9]: 86% | Activity [10]: 61% | Activity [11]: 98%
SMILES: CO[C@@H]1[C@H](N(C)C(=O)CCC(=O)NCCC(=O)NCCC(=O)NCCC(=O)NCCC(=O)NCCC(=O)NCCC(=O)NCCC(=O)N[C@H]2CNC(=O)C[C@@H](C(N)=O)NC(=O)CNC(=O)[C@H](Cc3ccccc3)NC(=O)[C@H](C(C)C)NC(=O)[C@H](CCCNC(=N)N)NC(=O)[C@H](Cc3ccccc3)NC(=O)[C@H](C(C)C)NC2=O)C[C@H]2O[C@]1(C)n1c3ccccc3c3c4c(c5c6ccccc6n2c5c31)C(=O)NC4 ({Staurosporine-Suc-βAla-βAla-βAla-βAla-βAla-βAla-βAla}-[Dap]VFRVFGD-NH2; lactam 1-8)
